In ChEMBL document CHEMBL2384906, “Biological activity, design, synthesis and structure activity relationship of some novel derivatives of curcumin containing sulfonamides” (Eur J Med Chem, 2013):
Values after ≈ are worked out from the molar mass of the structure shown. Active and inactive are the calls of the source. No cut-off for these calls is given here.

Key:
HeLa = assay: Cytotoxicity against human HeLa cells after 24 hrs by MTT assay; assay type: functional, cell-based
In short: (§1)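 The MTT assay seeded 5 × 10⁴ cells per well and grew them 24 h in RPMI 1640 with compound at 2.5–200 µM. Medium without cells was the blank and adriamycin the positive control. MTT was added for 4 h at 37 °C, formazan was solubilised, and absorbance was read at 570 nm. IC50 is the concentration that cuts viability 50% against untreated cells.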

Aspergillus niger [1] = assay: Antifungal activity against Aspergillus niger MTCC 1108 assessed as zone of inhibition at 80 uM after 48 hrs by disc diffusion method; assay type: functional; conditions: MTCC 1108, 48 h, read-out: IZ
In short: (§2)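 Spores from 4-day potato dextrose agar cultures, suspended in sterile water at 1.5 × 10⁵ CFU/mL. 0.2 mL was spread on potato dextrose agar. 5 mm filter-paper discs soaked with test compound were laid on the lawn. Incubation was 48 h at 28 °C, then the inhibition zone was measured in mm. Fluconazole was the positive control and acetone the negative control.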

Trichoderma viride [2] = assay: Antifungal activity against Trichoderma viride MTCC 1107 assessed as zone of inhibition at 80 uM after 48 hrs by disc diffusion method; assay type: functional; conditions: MTCC 1107, 48 h, read-out: IZ; in short: as §2
Aspergillus flavus [3] = assay: Antifungal activity against Aspergillus flavus MTCC 1021 assessed as zone of inhibition at 20 uM after 48 hrs by disc diffusion method; assay type: functional; conditions: MTCC 1021, 48 h, read-out: IZ; in short: as §2
Escherichia coli [4] = assay: Antimicrobial activity against Escherichia coli ATCC 35218 after 24 hrs by broth micro serial dilution method; assay type: functional; conditions: ATCC 35218, 24 h
In short: (§3)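 This was broth microdilution in autoclaved Mueller-Hinton broth. 150 µL of compound per well was serially diluted […], and 50 µL of test organism was added. Plates were incubated 24 h at 37 °C and optical density was read.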

Bacillus cereus [5] = assay: Antimicrobial activity against Bacillus cereus MTCC 7350 after 24 hrs by broth micro serial dilution method; assay type: functional; conditions: MTCC 7350, 24 h; in short: as §3
Salmonella typhi [6] = assay: Antimicrobial activity against Salmonella typhi ATCC 23564 assessed as diameter of inhibition zone at 80 uM after 24 hrs by Kirby -Baur disc diffusion method; assay type: functional; conditions: Salmonella enterica subsp. enterica serovar Typhi
Curvularia lunata [7] = assay: Antifungal activity against Curvularia lunata MTCC 581 after 48 hrs; assay type: functional; conditions: MTCC 581, 48 h
Staphylococcus aureus [8] = assay: Antimicrobial activity against Staphylococcus aureus ATCC 11632 assessed as diameter of inhibition zone at 40 uM after 24 hrs by Kirby -Baur disc diffusion method; assay type: functional
In short: (§4)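 Kirby-Bauer disc diffusion was used. Acetone stocks (160 µM) were serially doubled down to 80, 40 and 20 µM. 4 µL of each went onto 5 mm sterile paper discs, which were dried 30 min at 50 °C. Inoculum was 1.5 × 10⁸ CFU/mL diluted to 3 × 10² CFU/mL, and 50 µL was spread on Mueller-Hinton agar. After 24 h at 37 °C the inhibition-zone diameter was measured. Ciprofloxacin served as positive control.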

Trichoderma viride [9] = assay: Antifungal activity against Trichoderma viride MTCC 1107 after 48 hrs; assay type: functional; conditions: MTCC 1107, 48 h
Escherichia coli [10] = assay: Antimicrobial activity against Escherichia coli ATCC 35218 assessed as diameter of inhibition zone at 80 uM after 24 hrs by Kirby -Baur disc diffusion method; assay type: functional; in short: as §4
Staphylococcus aureus [11] = assay: Antimicrobial activity against Staphylococcus aureus ATCC 11632 after 24 hrs by broth micro serial dilution method; assay type: functional; conditions: ATCC 11632, 24 h; in short: as §3
Aspergillus niger [12] = assay: Antifungal activity against Aspergillus niger MTCC 1108 assessed as zone of inhibition at 40 uM after 48 hrs by disc diffusion method; assay type: functional; conditions: MTCC 1108, 48 h, read-out: IZ; in short: as §2
HepG2 = assay: Cytotoxicity against human HepG2 cells after 24 hrs by MTT assay; assay type: functional, cell-based; in short: as §1
Bacillus cereus [13] = assay: Antimicrobial activity against Bacillus cereus MTCC 7350 assessed as diameter of inhibition zone at 80 uM after 24 hrs by Kirby -Baur disc diffusion method; assay type: functional; conditions: MTCC 7350, 24 h, read-out: DIZ; in short: as §4
Aspergillus niger [14] = assay: Antifungal activity against Aspergillus niger MTCC 1108 assessed as zone of inhibition at 20 uM after 48 hrs by disc diffusion method; assay type: functional; conditions: MTCC 1108, 48 h, read-out: IZ; in short: as §2
Aspergillus niger [15] = assay: Antifungal activity against Aspergillus niger MTCC 1108 after 48 hrs; assay type: functional; conditions: MTCC 1108, 48 h
Pseudomonas aeruginosa [16] = assay: Antimicrobial activity against Pseudomonas aeruginosa ATCC 15499 after 24 hrs by broth micro serial dilution method; assay type: functional; conditions: ATCC 15499, 24 h; in short: as §3
Bacillus cereus [17] = assay: Antimicrobial activity against Bacillus cereus MTCC 7350 assessed as diameter of inhibition zone at 40 uM after 24 hrs by Kirby -Baur disc diffusion method; assay type: functional; in short: as §4
Staphylococcus aureus [18] = assay: Antimicrobial activity against Staphylococcus aureus ATCC 11632 assessed as diameter of inhibition zone at 80 uM after 24 hrs by Kirby -Baur disc diffusion method; assay type: functional; conditions: ATCC 11632, 24 h, read-out: DIZ; in short: as §4
Aspergillus flavus [19] = assay: Antifungal activity against Aspergillus flavus MTCC 1021 after 48 hrs; assay type: functional; conditions: MTCC 1021, 48 h
Pseudomonas aeruginosa [20] = assay: Antimicrobial activity against Pseudomonas aeruginosa ATCC 15499 assessed as diameter of inhibition zone at 80 uM after 24 hrs by Kirby -Baur disc diffusion method; assay type: functional; in short: as §4
Aspergillus flavus [21] = assay: Antifungal activity against Aspergillus flavus MTCC 1021 assessed as zone of inhibition at 40 uM after 48 hrs by disc diffusion method; assay type: functional; conditions: MTCC 1021, 48 h, read-out: IZ; in short: as §2
Curvularia lunata [22] = assay: Antifungal activity against Curvularia lunata MTCC 581 assessed as zone of inhibition at 80 uM after 48 hrs by disc diffusion method; assay type: functional; conditions: MTCC 581, 48 h, read-out: IZ; in short: as §2
Curvularia lunata [23] = assay: Antifungal activity against Curvularia lunata MTCC 581 assessed as zone of inhibition at 40 uM after 48 hrs by disc diffusion method; assay type: functional; conditions: MTCC 581, 48 h, read-out: IZ; in short: as §2
Trichoderma viride [24] = assay: Antifungal activity against Trichoderma viride MTCC 1107 assessed as zone of inhibition at 20 uM after 48 hrs by disc diffusion method; assay type: functional; conditions: MTCC 1107, 48 h, read-out: IZ; in short: as §2
Trichoderma viride [25] = assay: Antifungal activity against Trichoderma viride MTCC 1107 assessed as zone of inhibition at 40 uM after 48 hrs by disc diffusion method; assay type: functional; conditions: MTCC 1107, 48 h, read-out: IZ; in short: as §2
QG-56 = assay: Cytotoxicity against human QG56 cells after 24 hrs by MTT assay; assay type: functional, cell-based; in short: as §1
Staphylococcus aureus [26] = assay: Antimicrobial activity against Staphylococcus aureus ATCC 11632 assessed as diameter of inhibition zone at 20 uM after 24 hrs by Kirby -Baur disc diffusion method; assay type: functional; in short: as §4
Salmonella typhi [27] = assay: Antimicrobial activity against Salmonella typhi ATCC 23564 after 24 hrs by broth micro serial dilution method; assay type: functional; conditions: Salmonella enterica subsp. enterica serovar Typhi
Aspergillus flavus [28] = assay: Antifungal activity against Aspergillus flavus MTCC 1021 assessed as zone of inhibition at 80 uM after 48 hrs by disc diffusion method; assay type: functional; conditions: MTCC 1021, 48 h, read-out: IZ; in short: as §2
Bacillus cereus [29] = assay: Antimicrobial activity against Bacillus cereus MTCC 7350 assessed as diameter of inhibition zone at 20 uM after 24 hrs by Kirby -Baur disc diffusion method; assay type: functional; in short: as §4
HCT-116 = assay: Cytotoxicity against human HCT116 cells after 24 hrs by MTT assay; assay type: functional, cell-based; in short: as §1
Mus musculus = assay: Antiinflammatory activity in mouse assessed as inhibition of carrageenan-induced increase in paw volume at 200 mg/kg administered 1 hr prior to carrageenan challenge measured after 3 hrs relative to control; assay type: functional
In short: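 Mice were fasted 2 h and placed in groups of five. Controls received saline i.p. Phenylbutazone was given at 100 mg/kg i.p., curcumin at 200 mg/kg i.p., and derivatives at 200 mg/kg. After 1 h, 0.1 mL of 1% carrageenan in saline was injected subplantar into the right hind paw. Paw volume was followed by plethysmometer for 3 h, and % inhibition was calculated as (Vc − Vt)/Vc × 100.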

Curvularia lunata [30] = assay: Antifungal activity against Curvularia lunata MTCC 581 assessed as zone of inhibition at 20 uM after 48 hrs by disc diffusion method; assay type: functional; conditions: MTCC 581, 48 h, read-out: IZ; in short: as §2

COc1cc(/C=C/C(=O)C(/N=N/c2ccc(S(=O)(=O)Nc3nc(C)cc(C)n3)cc2)=C(O)/C=C/c2ccc(O)c(OC)c2)ccc1O
IC50 (HeLa): 50 µM
zone of inhibition at 80 µM (Aspergillus niger [1]): 14 mm
zone of inhibition at 80 µM (Trichoderma viride [2]): 22 mm
zone of inhibition at 20 µM (Aspergillus flavus [3]): 11 mm
MIC (Escherichia coli [4]): > 80 µM
MIC (Bacillus cereus [5]): > 80 µM
diameter of the inhibition zone (DIZ) (Salmonella typhi [6]): inactive
MIC (Curvularia lunata [7]): 20 µM (≈ 13.2 µg/mL)
diameter of the inhibition zone (DIZ) (Staphylococcus aureus [8]): inactive
MIC (Trichoderma viride [9]): 20 µM (≈ 13.2 µg/mL)
diameter of the inhibition zone (DIZ) (Escherichia coli [10]): inactive
MIC (Staphylococcus aureus [11]): > 80 µM
zone of inhibition at 40 µM (Aspergillus niger [12]): 12 mm
IC50 (HepG2): > 100 µM
zone of inhibition at 80 µM (Bacillus cereus [13]): 11 mm
zone of inhibition at 20 µM (Aspergillus niger [14]): 9 mm
MIC (Aspergillus niger [15]): 40 µM (≈ 26.3 µg/mL)
MIC (Pseudomonas aeruginosa [16]): > 80 µM
diameter of the inhibition zone (DIZ) (Bacillus cereus [17]): inactive
zone of inhibition at 80 µM (Staphylococcus aureus [18]): 10 mm
MIC (Aspergillus flavus [19]): 40 µM (≈ 26.3 µg/mL)
diameter of the inhibition zone (DIZ) (Pseudomonas aeruginosa [20]): inactive
zone of inhibition at 40 µM (Aspergillus flavus [21]): 13 mm
zone of inhibition at 80 µM (Curvularia lunata [22]): 22 mm
zone of inhibition at 40 µM (Curvularia lunata [23]): 19 mm
zone of inhibition at 20 µM (Trichoderma viride [24]): 18 mm
zone of inhibition at 40 µM (Trichoderma viride [25]): 19 mm
IC50 (QG-56): 100 µM
diameter of the inhibition zone (DIZ) (Staphylococcus aureus [26]): inactive
MIC (Salmonella typhi [27]): inactive
zone of inhibition at 80 µM (Aspergillus flavus [28]): 14 mm
diameter of the inhibition zone (DIZ) (Bacillus cereus [29]): inactive
IC50 (HCT-116): Not Active
inhibition in vivo at 200 mg/kg (Mus musculus): 33.8%
zone of inhibition at 20 µM (Curvularia lunata [30]): 18 mm
